Several values for one entry are separate records, joined by “and”; a condition that tells them apart may be missing. Equal entries are not always repeated.
Experiments:
Canis familiaris [1] = assay: Effect of compound at a dose of 10 mg/kg iv, on standard cardiovascular in anesthetized normotensive dogs after administration of carbachol; format: functional, Canis lupus familiaris, Heart
Procedure, shortened: (§1)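 Trachea intubated, artificially respired, bilateral vagotomy. Femoral artery cannulated for BP, femoral vein for drugs. BP and heart rate recorded continuously. Each iv challenge given twice predrug for matched responses and once after test drug. Doses: epinephrine and norepinephrine 0.5 to 1.0 μg/kg; isoproterenol and carbachol 0.25 μg/kg.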

Canis familiaris [2] = assay: Effect of compound at a dose of 10 mg/kg iv, on standard cardiovascular in anesthetized normotensive dogs after administration of epinephrine.; format: functional, Canis lupus familiaris, Heart; procedure, shortened: as §1
Canis familiaris [3] = assay: Effect of compound at a dose of 10 mg/kg iv, on standard cardiovascular in anesthetized normotensive dogs after administration of isoproterenol.; format: functional, Canis lupus familiaris, Heart; procedure, shortened: as §1
Canis familiaris [4] = assay: Effect of compound at a dose of 10 mg/kg iv, on standard cardiovascular in anesthetized normotensive dogs before administration of isoproterenol.; format: functional, Canis lupus familiaris, Heart; procedure, shortened: as §1
Canis familiaris [5] = assay: Effect of compound at a dose of 10 mg/kg iv, on standard cardiovascular in anesthetized normotensive dogs before administration of norepinephrine.; format: functional, Canis lupus familiaris, Heart; procedure, shortened: as §1
Canis familiaris [6] = assay: Effect of compound at a dose of 10 mg/kg iv, on standard cardiovascular in anesthetized normotensive dogs before administration of tyramine.; format: functional, Canis lupus familiaris, Heart; procedure, shortened: as §1
Canis familiaris [7] = assay: Hemodynamic effect in sinoaortic- deafferented hypertensive dog measured as mean arterial BP after 0 min of 5 mg/kg dose; format: functional, Canis lupus familiaris
Canis familiaris [8] = assay: Hemodynamic effect in sinoaortic- deafferented hypertensive dog measured as mean arterial BP after 30 min of 5 mg/kg dose; format: functional, Canis lupus familiaris
Canis familiaris [9] = assay: Hemodynamic effect in sinoaortic- deafferented hypertensive dog measured as mean arterial BP after 5 min of 5 mg/kg dose; format: functional, Canis lupus familiaris
Canis familiaris [10] = assay: Hemodynamic effect in sinoaortic- deafferented hypertensive dog measured as mean arterial BP after 60 min of 5 mg/kg dose; format: functional, Canis lupus familiaris
Canis familiaris [11] = assay: Mean arterial BP after administration at a dose of 10 mg/kg iv.; format: functional, Canis lupus familiaris
Canis familiaris [12] = assay: Mean arterial BP before administration at a dose of 10 mg/kg iv.; format: functional, Canis lupus familiaris
Canis familiaris [13] = assay: Hemodynamic effect in sinoaortic- deafferented hypertensive dog measured as heart rate after 0 min of 5 mg/kg dose; format: functional, Canis lupus familiaris
Canis familiaris [14] = assay: Hemodynamic effect in sinoaortic- deafferented hypertensive dog measured as heart rate after 30 min of 5 mg/kg dose; format: functional, Canis lupus familiaris
Canis familiaris [15] = assay: Hemodynamic effect in sinoaortic- deafferented hypertensive dog measured as heart rate after 5 min of 5 mg/kg dose; format: functional, Canis lupus familiaris
Canis familiaris [16] = assay: Hemodynamic effect in sinoaortic- deafferented hypertensive dog measured as heart rate after 60 min of 5 mg/kg dose; format: functional, Canis lupus familiaris
Canis familiaris [17] = assay: Mean Heart rate after. administration at a dose of 10 mg/kg iv.; format: functional, Canis lupus familiaris
Canis familiaris [18] = assay: Mean Heart rate before administration at a dose of 10 mg/kg iv.; format: functional, Canis lupus familiaris
Canis familiaris [19] = assay: Hemodynamic effect in sinoaortic- deafferented hypertensive dog measured as left ventricular pressure after 0 min of 5 mg/kg; format: functional, Canis lupus familiaris, Heart left ventricle
Canis familiaris [20] = assay: Hemodynamic effect in sinoaortic- deafferented hypertensive dog measured as left ventricular pressure after 30 min of 5 mg/kg; format: functional, Canis lupus familiaris, Heart left ventricle
Canis familiaris [21] = assay: Hemodynamic effect in sinoaortic- deafferented hypertensive dog measured as left ventricular pressure after 5 min of 5 mg/kg; format: functional, Canis lupus familiaris, Heart left ventricle
Canis familiaris [22] = assay: Hemodynamic effect in sinoaortic- deafferented hypertensive dog measured as left ventricular pressure after 60 min of 5 mg/kg; format: functional, Canis lupus familiaris, Heart left ventricle
Canis familiaris [23] = assay: Effect of compound at a dose of 10 mg/kg iv, on standard cardiovascular in anesthetized normotensive dogs after administration of norepinephrine.; format: functional, Canis lupus familiaris, Heart; procedure, shortened: as §1
Canis familiaris [24] = assay: Effect of compound at a dose of 10 mg/kg iv, on standard cardiovascular in anesthetized normotensive dogs after administration of tyramine.; format: functional, Canis lupus familiaris, Heart; procedure, shortened: as §1
Canis familiaris [25] = assay: Effect of compound at a dose of 10 mg/kg iv, on standard cardiovascular in anesthetized normotensive dogs before administration of carbachol; format: functional, Canis lupus familiaris, Heart; procedure, shortened: as §1
Canis familiaris [26] = assay: Effect of compound at a dose of 10 mg/kg iv, on standard cardiovascular in anesthetized normotensive dogs before administration of epinephrine.; format: functional, Canis lupus familiaris, Heart; procedure, shortened: as §1
Rattus norvegicus [27] = assay: hypotensive activity in renal hypertensive rats by using tail-cuff method measured as post drug BP (day/h) after administration of 10 mg/kg dose po;(day/h=2/2); format: functional, Blood
Procedure, shortened: (§2)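 Renal hypertension (modified Grollman) was made in male Sprague-Dawley rats under pentobarbital sodium 50 mg/kg ip. The right kidney was removed, and silk sutures around both poles of the left kidney constricted the parenchyma. After 3 weeks of stabilization, rats with systolic BP >150 mmHg were used. Compounds were given orally. Systolic BP was measured by tail-cuff predose and at the stated day/h after dosing.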

Rattus norvegicus [28] = assay: (§3) Oral hypotensive activity in spontaneously hypertensive rats by using tail-cuff method measured as change in systolic BP at the dose of 10 mg/kg po.; format: functional, Blood
Procedure, shortened: (§4)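 SHR of the Okamoto-Aoki strain, dosed orally every day with compound suspended in distilled water with Tween 80. Systolic pressure was taken by tail-cuff plethysmography on day 1 (predose, 2 h), day 3 (predose, 2 h) and day 5 (predose, 2 and 4 h). Initial BP is the pretreatment systolic pressure, with 4–8 rats per dose in the dose-response screen.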

Rattus norvegicus [29] = assay: hypotensive activity in renal hypertensive rats by using tail-cuff method measured as post drug BP (day/h) after administration of 10 mg/kg dose po;(day/h=3/2); format: functional, Blood; procedure, shortened: as §2
Rattus norvegicus [30] = assay: (§5) Oral hypotensive activity in spontaneously hypertensive rats by using tail-cuff method measured as change in systolic BP at the dose of 25 mg/kg po.; format: functional, Blood; procedure, shortened: as §4
Rattus norvegicus [31] = assay: (§6) Oral hypotensive activity in spontaneously hypertensive rats by using tail-cuff method measured as change in systolic BP at the dose of 50 mg/kg po.; format: functional, Blood
Procedure, shortened: (§7)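 Okamoto-Aoki strain spontaneously hypertensive rats. Compounds were suspended in distilled water with Tween 80 and given orally every day at 50, 30, 10 or 3 mg/kg. Systolic BP was measured by tail-cuff plethysmography on day 1 (predose and 2 h), day 3 (predose and 2 h) and day 5 (predose, 2 and 4 h). The screen used 4 rats; dose-response used 4–8 rats per dose.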

Rattus norvegicus [32] = assay: (§8) Oral hypotensive activity in spontaneously hypertensive rats by using tail-cuff method measured as change in systolic BP at the dose of 5 mg/kg po.; format: functional, Blood; procedure, shortened: as §7
Rattus norvegicus [33] = assay: hypotensive activity in renal hypertensive rats by using tail-cuff method measured as post drug BP (day/h) after administration of 10 mg/kg dose po;(day/h=3/0); format: functional, Blood; procedure, shortened: as §2
Rattus norvegicus [34] = assay: Hypotensive activity in renal hypertensive rats by using tail-cuff method measured as initial BP at the dose of 10 mg/kg po.; format: functional, Blood
Procedure, shortened: (§9)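 Renal hypertension made in male Sprague-Dawley rats (Grollman modification). Under pentobarbital (50 mg/kg ip), the right kidney was removed and silk sutures tied around both poles of the left kidney to constrict it. After 3 weeks, rats with systolic BP >150 mmHg were used. Compound given po daily to 4 rats. Systolic BP by tail-cuff plethysmography at the listed day/hour after dosing.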

Rattus norvegicus [35] = assay: Hypotensive activity in renal hypertensive rats by using tail-cuff method measured as post drug BP (day/h) after administration of 10 mg/kg dose po;(day/h=1/2); format: functional, Blood; procedure, shortened: as §9
Rattus norvegicus [36] = assay: as §3; format: functional, Blood; remark: listed apart in the source
Procedure, shortened: (§10)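 Okamoto-Aoki spontaneously hypertensive rats. Compound suspended in distilled water with Tween 80, given po daily, screening dose 50 mg/kg, dose-response at 50, 30, 10 or 3 mg/kg unless stated. Systolic BP by tail-cuff plethysmography on day 1 predose and 2 h, day 3 predose and 2 h, and day 5 predose, 2 and 4 h. Reported as peak decrease on day 3 (or day 5) at 2 h ± SEM. n = 4 in screen, 4–8 per dose.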

Rattus norvegicus [37] = assay: as §5; format: functional, Blood; procedure, shortened: as §10; remark: listed apart in the source
Rattus norvegicus [38] = assay: as §6; format: functional, Blood; procedure, shortened: as §10; remark: listed apart in the source
Rattus norvegicus [39] = assay: as §8; format: functional, Blood; procedure, shortened: as §10; remark: listed apart in the source

## CN1CCC2(CC1)Oc1ccccc1C2n1cccc1 (centres undefined)
Canis familiaris [1]
  BP: -29.7 mmHg
Canis familiaris [2]
  BP: 67 mmHg
Canis familiaris [3]
  BP: -30 mmHg
Canis familiaris [4]
  BP: -38 mmHg
Canis familiaris [5]
  BP: 57 mmHg
Canis familiaris [6]
  BP: 52.5 mmHg
Canis familiaris [7]
  BP: 175 mmHg
Canis familiaris [8]
  BP: 129 mmHg
Canis familiaris [9]
  BP: 123 mmHg
Canis familiaris [10]
  BP: 129 mmHg
Canis familiaris [11]
  BP: 82.3 mmHg
Canis familiaris [12]
  BP: 117 mmHg
Canis familiaris [13]
  Rate: 194 beats min-1
Canis familiaris [14]
  Rate: 174 beats min-1
Canis familiaris [15]
  Rate: 154 beats min-1
Canis familiaris [16]
  Rate: 160 beats min-1
Canis familiaris [17]
  Rate: 113 beats min-1
Canis familiaris [18]
  Rate: 147 beats min-1
Canis familiaris [19]
  dP/dt: 24.2 1/Pmax s
Canis familiaris [20]
  dP/dt: 26.2 1/Pmax s
Canis familiaris [21]
  dP/dt: 26 1/Pmax s
Canis familiaris [22]
  dP/dt: 23.4 1/Pmax s
Canis familiaris [23]
  BP: 58 mmHg
Canis familiaris [24]
  BP: 48 mmHg
Canis familiaris [25]
  BP: -49.2 mmHg
Canis familiaris [26]
  BP: 53.7 mmHg
Rattus norvegicus [27]
  BP: 184 mmHg and 170 mmHg
Rattus norvegicus [28]
  BP: 190 mmHg
Rattus norvegicus [29]
  BP: 97 mmHg
Rattus norvegicus [30]
  BP: 196 mmHg
Rattus norvegicus [31]
  BP: 202 mmHg
Rattus norvegicus [32]
  BP: 184 mmHg
Rattus norvegicus [33]
  BP: 183 mmHg
Rattus norvegicus [34]
  BP: 206 mmHg
Rattus norvegicus [35]
  BP: 196 mmHg
Rattus norvegicus [36]
  Delta blood pressure: 50 mmHg
Rattus norvegicus [37]
  Delta blood pressure: 58 mmHg
Rattus norvegicus [38]
  Delta blood pressure: 39 mmHg
Rattus norvegicus [39]
  Delta blood pressure: 30 mmHg

Reference: ChEMBL document CHEMBL1122463, “2,3-dihydro-3-(1-pyrryl)spiro[benzofuran-2,4'-piperidine]s and 2,3-dihydro-3-(1-pyrryl)spiro[benzofuran-2,3'-pyrrolidine]s: novel antihypertensive agents” (1983)
